From ChEMBL document CHEMBL4346679, “N, N', N″-trisubstituted guanidines: Synthesis, characterization and evaluation of their leishmanicidal activity” (Eur J Med Chem, 2019)
The source made the active and inactive calls. The rule behind the calls is not given here.

What was measured:
Leishmania amazonensis [1] = assay: Antileishmanial activity against promastigote stage of Leishmania amazonensis MPRO/BR/1972/M1841-LV-79 assessed as parasite growth inhibition after 72 hrs by MTT assay; format: functional, organism-based; details: MPRO/BR/1972/M1841-LV-79, 72 h
In short: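 Promastigotes at 1 × 10^7/mL in LIT + 10% FBS were exposed 72 h at 28 °C to ten concentrations, 0.5–100 µM (final DMSO 0.1%). Viability was read by MTT, with formazan dissolved in SDS-HCl and absorbance at 570 nm. Run in triplicate; IC50 from nonlinear regression.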

Leishmania amazonensis [2] = assay: Antileishmanial activity against Leishmania amazonensis MPRO/BR/1972/M1841-LV-79 amastigotes infected in mouse peritoneal macrophages assessed as parasite growth inhibition after 24 hrs by Giemsa staining-based microscopic method; format: functional, organism-based; details: MPRO/BR/1972/M1841-LV-79, 24 h
In short: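 Peritoneal macrophages (3 × 10^5/well on coverslips, RPMI 1640 + 10% FBS) adhered 4 h at 37 °C, 5% CO2, then infected with stationary-phase promastigotes at 5:1 for 4 h. After washing, cells were cultured 18 h, then treated 24 h with compounds or reference drugs. Cells were methanol-fixed and Giemsa-stained. Infection index = % infected macrophages × mean amastigotes per infected cell. IC50 was fitted by regression.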

[3] = Cytotoxicity against mouse peritoneal macrophages assessed as decrease in cell viability after 24 hrs by MTT assay; format: cell-based, Peritoneal macrophage
In short: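 Peritoneal macrophages (1 × 10^5/well) in RPMI 1640 with 10% FBS, 25 mM HEPES and 2 mM L-glutamine were pre-incubated 4 h. They were then exposed to compounds for 24 h at 37 °C, 5% CO2. Viability was read by MTT; CC50 determined.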

[4] = Safety index, ratio of CC50 for mouse peritoneal macrophage to IC50 for promastigote stage of Leishmania amazonensis MPRO/BR/1972/M1841-LV-79; format: toxicity; details: read-out: Ratio CC50/IC50
[5] = Safety index, ratio of CC50 for mouse peritoneal macrophages to IC50 for Leishmania amazonensis MPRO/BR/1972/M1841-LV-79 amastigotes infected in mouse peritoneal macrophages; format: toxicity; details: read-out: Ratio CC50/IC50
Leishmania amazonensis [6] = assay: Antileishmanial activity against promastigote stage of Leishmania amazonensis MPRO/BR/1972/M1841-LV-79 infected in Balb/c mouse assessed as reduction in parasitic load at 2 mg/kg, ip administered once daily for 15 days by limiting dilution method relative to control; format: functional; parameters: scale not given: the % may be the effect or the level left
In short: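 Footpad-infected female BALB/c mice (1 × 10^7 parasites/mL promastigotes; 5 per group) were treated from six weeks post-infection. Dosing was daily ip for 15 days: 0.13 or 0.25 mg/kg/day (PBS, 0.1% DMSO), AmpB 2 mg/kg/day, or PBS vehicle. Skin-lesion parasite burden was quantified after treatment by limiting dilution and compared with untreated infected mice. Data are mean ± SD.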

Leishmania amazonensis [7] = assay: Antileishmanial activity against Leishmania amazonensis MPRO/BR/1972/M1841-LV-79 amastigotes infected in mouse peritoneal macrophages assessed as reduction in number of intracellular amastigotes at 25 uM after 72 hrs by Giemsa staining-based microscopic method relative to control; format: functional; parameters: scale not given: the % may be the effect or the level left
In short: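 Infected peritoneal macrophages were treated with 25 µM of each compound, pentamidine or AmpB for 72 h. The infection index (% infected macrophages × amastigotes per infected macrophage) was compared with untreated infected cells. Data are given as mean ± SD.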

Leishmania amazonensis [8] = assay: Antileishmanial activity against promastigote stage of Leishmania amazonensis MPRO/BR/1972/M1841-LV-79 infected in Balb/c mouse assessed as reduction in volume of foot lesions at 2 mg/kg, ip administered once daily for 15 days measured every 5 days during compound dosing by caliper method; format: functional, organism-based
In short: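 Infected BALB/c mice (5 per group) were dosed daily ip for 15 days, starting six weeks after footpad inoculation: 0.13 or 0.25 mg/kg/day, AmpB 2 mg/kg/day, or PBS. Foot lesion thickness was measured with a dial caliper every 5 days.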

[9] = Toxicity in Balb/c mouse infected with promastigote stage of Leishmania amazonensis MPRO/BR/1972/M1841-LV-79 assessed as change in body weight at 2 mg/kg, ip administered once daily for 15 days measured during compound dosing; format: organism-based; details: in vivo, 360 h
Leishmania amazonensis [10] = assay: Antileishmanial activity against promastigote stage of Leishmania amazonensis MPRO/BR/1972/M1841-LV-79 infected in Balb/c mouse assessed as increase in plasma bilirubin level at 2 mg/kg, ip administered once daily for 15 days measured during compound dosing; format: functional, organism-based
[11] = Renal toxicity in Balb/c mouse infected with promastigote stage of Leishmania amazonensis MPRO/BR/1972/M1841-LV-79 assessed as change in plasma creatinine level at 2 mg/kg, ip administered once daily for 15 days measured post-last dose; format: organism-based; details: in vivo, 360 h
In short: (§1)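 Female BALB/c mice (4 weeks old, 5 per group) were infected in the left hind footpad with 1 × 10^7 parasites/mL of infective promastigotes. After six weeks they received daily ip doses for 15 days: 0.13 or 0.25 mg/kg/day (from DMSO stock in PBS, 0.1% DMSO), AmpB 2 mg/kg/day in sterile water, or PBS. Controls were untreated infected and uninfected mice. At end of treatment, plasma bilirubin, AST, ALT, ALP, urea and creatinine were measured with commercial kits.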

[12] = Renal toxicity in Balb/c mouse infected with promastigote stage of Leishmania amazonensis MPRO/BR/1972/M1841-LV-79 assessed as change in plasma urea level at 2 mg/kg, ip administered once daily for 15 days measured post-last dose; format: organism-based; details: in vivo, 360 h; in short: as §1
Leishmania amazonensis [13] = assay: Antileishmanial activity against promastigote stage of Leishmania amazonensis MPRO/BR/1972/M1841-LV-79 infected in Balb/c mouse assessed as decrease in plasma alkaline phosphatase level at 2 mg/kg, ip administered once daily for 15 days measured post-last dose; format: organism-based; details: in vivo, 360 h; in short: as §1
Leishmania amazonensis [14] = assay: Antileishmanial activity against promastigote stage of Leishmania amazonensis MPRO/BR/1972/M1841-LV-79 infected in Balb/c mouse assessed as decrease in plasma aspartate aminotransferase level at 2 mg/kg, ip administered once daily for 15 days measured post-last dose; format: functional, organism-based; in short: as §1
Leishmania amazonensis [15] = assay: Antileishmanial activity against promastigote stage of Leishmania amazonensis MPRO/BR/1972/M1841-LV-79 infected in Balb/c mouse assessed as decrease in plasma alanine aminotransferase level at 2 mg/kg, ip administered once daily for 15 days measured post-last dose; format: functional, organism-based; in short: as §1

Structure (SMILES): C[C@@H]1[C@H](O)[C@@H](C)/C=C/C=C/C=C/C=C/C=C/C=C/C=C/[C@H](O[C@@H]2O[C@H](C)[C@@H](O)[C@H](N)[C@@H]2O)C[C@@H]2O[C@](O)(C[C@@H](O)C[C@@H](O)[C@H](O)CC[C@@H](O)C[C@@H](O)CC(=O)O[C@H]1C)C[C@H](O)[C@H]2C(=O)O [AMPHOTERICIN B]
- IC50 (Leishmania amazonensis [1]): 3.2 µM
- IC50 (Leishmania amazonensis [2]): 4.92 µM
- CC50 at 24 h [3]: 23.1 µM
- selectivity ratio [4]: 7.2
- selectivity ratio [5]: 4.7
- Activity (Leishmania amazonensis [6]): 41%
- Activity (Leishmania amazonensis [7]): 84%
- Activity (Leishmania amazonensis [8]): Active
- Activity [9]: Non-Toxic
- Activity (Leishmania amazonensis [10]): Active
- Activity [11]: Non-Toxic
- Activity [12]: Non-Toxic
- Activity (Leishmania amazonensis [13]): Active
- Activity (Leishmania amazonensis [14]): Active
- Activity (Leishmania amazonensis [15]): Active
